In paper PMC3616455 (Molecular Pharmaceutics, 2013):
Residues, ends and D or L forms follow the SMILES beside them.

Experiments:
[1] = molecular target: T1, HCMV A143T/A144T protease mutant (Human cytomegalovirus, UniProt P16753, A143T/A144T); assay: Esterase activity toward p-nitrophenol; type: biochemical; conditions: for hydrolysis by HCMV protease (in words): up to 10 min at 30 °C
T1 sequence (P16753 1-256 A143T/A144T limits assumed): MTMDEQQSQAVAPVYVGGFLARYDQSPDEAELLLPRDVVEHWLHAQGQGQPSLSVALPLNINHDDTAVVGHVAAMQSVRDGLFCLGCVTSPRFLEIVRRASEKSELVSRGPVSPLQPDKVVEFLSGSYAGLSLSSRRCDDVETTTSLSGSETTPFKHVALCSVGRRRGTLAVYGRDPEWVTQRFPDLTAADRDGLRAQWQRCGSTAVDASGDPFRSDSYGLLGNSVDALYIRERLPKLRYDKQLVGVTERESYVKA
How it was run: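 Catalytic-domain His-tagged A143T/A144T mutant, expressed in E. coli BL21(DE3) and Ni-NTA purified, 10 μg/mL, preincubated 3 min in 100 mM phosphate pH 7.4 with 0.5 M Na2SO4 and 10% glycerol. Boc-Xaa-ONp (50 μM) then added at 30 °C for up to 10 min. p-Nitrophenol release read at 405 nm every 30 s. Boc-Ala-ONp kinetics run in 50 mM Tris pH 7.4.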

HCMV protease = conditions: substrate hydrolysis, literature data; cited from earlier work
[2] = Solubility of the model ester; type: physicochemical
[3] = substrate hydrolysis, 10 μg/mL protease, 50 mM Tris buffer (pH 7.4)

Compound: CC(C)[C@H](NC(=O)OC(C)(C)C)C(=O)Oc1ccc([N+](=O)[O-])cc1 [Boc-L-Val-ONp]
- hydrolysis by HCMV protease (in words) ([1]; 50 μM ester, 10 μg/mL protease): not hydrolyzed

Compound: N-Ac-Tbg-Tbg-Asn(NMe2)-Ala-AMC
- Km (HCMV protease): 13.2 µM
- kcat (HCMV protease): 0.035 ^b s^–1

Compound: CC(C)(C)OC(=O)N[C@@H](CCC(N)=O)C(=O)Oc1ccc([N+](=O)[O-])cc1 [Boc-L-Gln-ONp]
- hydrolysis by HCMV protease (in words) ([1]; 50 μM ester, 10 μg/mL protease): not hydrolyzed

Compound: C[C@H](NC(=O)OC(C)(C)C)C(=O)Oc1ccc([N+](=O)[O-])cc1 [Boc-L-Ala-ONp]
- specific activity relative to Boc-L-Gly-ONp and Boc-L-Phe-ONp (higher) ([1]; 50 μM ester, 10 μg/mL protease): ~5 fold
- specific activity ([1]; 50 μM ester, 10 μg/mL protease, 30 °C): 190 nmol/min/mg protein
- affinity relative to N-Ac-Tbg-Tbg-Asn(NMe2)-Ala-AMC (less) ([1]; comparison of Km values): about 10 fold
- turnover rate (kcat) relative to the peptide compound (faster) ([1]; comparison of kcat values): 10 fold
- Km [1, 3]: 163 µM
- kcat [1, 3]: 0.397 s^–1
- solubility (in words) [2]: low solubility

Compound: CC(C)(C)OC(=O)NCC(=O)NCC(=O)Oc1ccc([N+](=O)[O-])cc1 [Boc-L-Gly-L-Gly-ONp] (HELM PEPTIDE1{[CC(C)(C)OC(=O)[*:2]].G.G.[O=[N+]([O-])c1ccc(O[*:1])cc1]}$$$$V2.0)
- hydrolysis by HCMV protease (in words) ([1]; 50 μM ester, 10 μg/mL protease): slower than that of Boc-L-Gly-ONp

Compound: CC(C)CC(NC(=O)OC(C)(C)C)C(=O)Oc1ccc([N+](=O)[O-])cc1 [Boc-L-Leu-ONp]
- hydrolysis by HCMV protease (in words) ([1]; 50 μM ester, 10 μg/mL protease): not hydrolyzed

Compound: CCC(C)C(NC(=O)OC(C)(C)C)C(=O)Oc1ccc([N+](=O)[O-])cc1 [Boc-L-Ile-ONp]
- hydrolysis by HCMV protease (in words) ([1]; 50 μM ester, 10 μg/mL protease): not hydrolyzed
